This note sets out measurements from ChEMBL document CHEMBL4033790, “Design and Synthesis of Novel Deuterated Ligands Functionally Selective for the γ-Aminobutyric Acid Type A Receptor (GABAAR) α6 Subtype with Improved Metabolic Stability and Enhanced Bioavailability” (J Med Chem, 2018).

Converted amounts (≈) assume the structure as drawn. The source made the active and inactive calls. No cut-off for these calls is given here.

Data set [1] can be described thus: AUC (0 to 24 hrs) in Wistar rat plasma at 2 mg/kg, iv administered as single dose by HPLC-MS/MS analysis. It counts as ADME, organism-based. The arrangement: dose 2 mg/kg, time < 24 hr, route intravenous.
A short description of data set [2]: AUC (0 to 24 hrs) in Wistar rat plasma at 2 mg/kg administered as single dose via oral gavage by HPLC-MS/MS analysis. The class given is ADME, organism-based. Also noted: dose 2 mg/kg, time < 24 hr, route oral.
Data set [3] has as its system Brain. Briefly: AUC (0 to 24 hrs) in Wistar rat brain at 2 mg/kg, iv administered as single dose by HPLC-MS/MS analysis. The arrangement: time < 24 hr, dose 2 mg/kg, route intravenous. The note with it: in vivo. It counts as ADME, organism-based.
Data set [4] deals with Rattus norvegicus. Description: Toxicity in Wistar rat assessed as open arm entries at 10 mg/kg, ip administered for 45 mins measured for 5 min by elevated plus maze apparatus method (reference value: 23.07 +/- 5.47%). It counts as organism-based. The conditions noted are these: in vivo.
Data set [5] is described as follows: Metabolic stability in mouse liver microsomes assessed as parent compound remaining at 10 uM after 60 mins by LC-MS analysis. It counts as ADME, microsome. The conditions noted are these: read-out: Stability. Summed up:
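The 60 min samples of the microsomal incubation (10 μM compound, human or mouse liver microsomes at 0.5 mg/mL, NADPH regenerating system, 37 °C) were analysed by LC-MS. Detection used SIM mode with dual ESI/APCI ionization, calibrated to the retention times and masses of the parent and its O-demethylated metabolites. Peak intensities were measured.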
A general note: Microsomes from liver hold many membrane-bound enzymes, among them those of drug oxidation.

In data set [6] the test system is Rattus norvegicus. Briefly: Toxicity in Wistar rat assessed as closed arm entries at 10 mg/kg, ip administered for 45 mins measured for 5 min by elevated plus maze apparatus method (reference value: 3.63 +/- 0.42). The note with it: in vivo. It counts as organism-based.
Data set [7] relates to HepG2. Description: Cytotoxicity against human HepG2 cells assessed as reduction in cell viability up to 400 uM after 48 hrs by CellTiter-Glo assay. It counts as cell-based. The note with it: hepg2, 48 h. Summed up:
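HEK293T and HepG2 cells grown in high-glucose DMEM with non-essential amino acids, 10 mM HEPES, penicillin/streptomycin and 10% heat-inactivated FBS. Cells were harvested with trypsin and plated; compound was pin-transferred 3 h later. Incubation was 48 h, then CellTiter-Glo luminescence was read. Controls were DMSO (negative) and a cytotoxic aminoketone (positive). Quadruplicates, three independent runs, normalized to controls, nonlinear regression.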
On the technique in general: In ATP-based viability assays light output follows the ATP content of the culture.

Data set [8] in a line: Drug metabolism in human liver microsomes assessed as CYP450 mediated-O-demethylated 2-(4-hydroxyphenyl)-7-methoxy-2H-pyrazolo[4,3-c]quinolin-3(5H)-one metabolite formation after 60 mins by LC-MS analysis. The class given is ADME. The conditions noted are these: 1 h. The method, boiled down:
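The 60-min samples from the human or mouse liver microsome incubations (10 µM compound, 0.5 mg/mL protein, NADPH regenerating system, 37 °C, pH 7.4) were run on LC-MS in SIM mode with dual ESI/APCI ionization. The method was calibrated to each component's retention time and mass, and the peak intensities of the parent and O-demethylated metabolites were measured.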

In data set [9] the test system is Rattus norvegicus. Briefly: Toxicity in Wistar rat assessed as grip strength by measuring peak force of pull necessary to overcome strength of animal's grip at 10 mg/kg, ip (reference value: 2.79 +/- 0.16 kg/kg). The class given is organism-based. The conditions noted are these: in vivo.
A short description of data set [10]: Cmax in Wistar rat brain at 2 mg/kg administered as single dose via oral gavage measured at 5 to 1440 mins post dose by HPLC-MS/MS analysis. It counts as ADME, organism-based. Also noted: dose 2 mg/kg, route oral. Summed up:
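Male Wistar rats (250-350 g) received a single 2 mg/kg dose, nanoemulsion formulation, by oral gavage or IV. Three rats per time point (5, 30, 120, 480, 1440 min); plasma and brain collected. Compound extracted by solid-phase extraction and quantified by HPLC-MS/MS. Absolute oral bioavailability was calculated from plasma AUC after the two routes.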

Data set [11] deals with Rattus norvegicus. Briefly: Toxicity in Wistar rat assessed as peripheral ring distance at 10 mg/kg, ip administered for 45 mins by cued water-maze method (reference value: 67.44 +/- 4.60%). It counts as organism-based. The note with it: in vivo, 0.75 h.
In data set [12] the test system is Mus musculus. Description: Hyperlocomotor activity in C57BL/6 mouse assessed as total distance travelled at 3 to 10 mg/kg, ip after 60 mins in presence of diazepam. The conditions noted are these: in vivo, 1 h. The class given is ADME, organism-based.
For data set [13], the system named is Rattus norvegicus. Description: Toxicity in Wistar rat assessed as total distance traveled at 10 mg/kg, ip administered for 45 mins measured for 5 min by elevated plus maze method (reference value: 6.71 +/- 0.56 meter). It counts as organism-based. The conditions noted are these: in vivo.
The target of data set [14] is GABA-A receptor; alpha-2/beta-3/gamma-2 (Homo sapiens) (UniProt P18507+P28472+P47869). Description: Positive allosteric modulation of GABA-A receptor alpha2beta3gamma2 (unknown origin) expressed in Xenopus laevis oocytes assessed as potentiation of EC3 GABA induced currents up to 1 uM at -60 mV holding potential by electrophysiological method relative to GABA. The class given is cell-based. The method, boiled down:
(§1)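 Stage 5–6 defolliculated Xenopus oocytes were injected with 2.5 ng total mRNA per oocyte: α1, α2, α3 or α5 with β3 and γ2 at 1:1:5, and α4 or α6 with β3 and γ2 at 3:1:5. Oocytes were kept ≥36 h at 18 °C in NDE medium before recording. Compounds were co-applied with GABA titrated to EC3-5 for each oocyte. Curves were fitted with the Hill equation; mean ± SEM from ≥3 oocytes across two batches.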

Data set [15] concerns Liver. Description: Half life in mouse liver microsomes at 10 uM by LC-MS/MS analysis. It counts as ADME, microsome. The method, boiled down: (§2)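 Compound at 10 μM final was preincubated 5 min at 37 °C with NADPH regenerating system in phosphate buffer, pH 7.4. Human or mouse liver microsomes (0.5 mg/mL protein) were added to start the reaction. Samples were taken at 0 (no microsomes) and 10–60 min and measured by LC-MS/MS against an internal standard. Half-life = 0.693/k, with k the slope of ln peak-area ratio versus time. Three experiments, each in duplicate.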

Data set [16] is described as follows: Solubility of the compound in 0.01M HCl at pH 2 after 2 hrs by LC-MS analysis. The class given is physicochemical. The note with it: buffer, pH 2, 2 h. Summed up:
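10 mg compound dissolved in 2 mL DMAC; 10 μL of this added to 2 mL DI water (pH 7, sonicated) or 2 mL 0.01 M aq HCl (pH 2), held 2 h at 37 °C. Filtered through 0.45 micron filter, then quantified by LC-MS in SIM mode against calibration curves of standards in DMAC (n = 5); n=3.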

For data set [17], the species on record is Rattus norvegicus. Description: Displacement of [3H]-flunitrazepam from rat brain GABA-A receptor benzodiazepine site […] at 10 uM after 60 to 90 mins by scintillation counting. (In general: In a radioligand displacement assay an active substance lowers the binding of a labelled ligand.)
Data set [18] concerns the target GABA-A receptor; alpha-6/beta-3/gamma-2 (Homo sapiens) (UniProt P18507+P28472+Q16445). Description: Positive allosteric modulation of GABA-A receptor alpha6beta3gamma2 (unknown origin) expressed in Xenopus laevis oocytes assessed as potentiation of EC3 GABA induced currents at 30 uM at -60 mV holding potential by electrophysiological method relative to GABA. The class given is cell-based. Summed up:
as §1

For data set [19], the system named is Liver. Description: Half life in human liver microsomes at 10 uM by LC-MS/MS analysis. The class given is ADME, microsome. Summed up:
as §2

The target in data set [20] is GABA-A receptor; alpha-1/beta-3/gamma-2 (Homo sapiens) (UniProt P14867+P18507+P28472). Briefly: Positive allosteric modulation of GABA-A receptor alpha1beta3gamma2 (unknown origin) expressed in Xenopus laevis oocytes assessed as potentiation of EC3 GABA induced currents up to 1 uM at -60 mV holding potential by electrophysiological method relative to GABA. It counts as cell-based. The method, boiled down:
as §1

As to `[2H]C([2H])([2H])Oc1ccc(-n2nc3c4ccc(OC)cc4[nH]cc-3c2=O)cc1`, the AUC(0-t) at 24 h in [1] and in data set [2] was 3000 ng·h/mL throughout. Also, the AUC in data set [3] was 573.46 ng·h/g. Besides, the Activity in [4] is 22.36%; in data set [6], 2.63; in [7], “Non-Toxic”; in data set [9], 2.67 kg/kg; in data set [11] it was 67.2%; in data set [12], “Toxic”. Further, the Activity in [13] was determined as 5.84 m. Further, in data set [5], the remaining at 1 h, 10 µM was 92.8%. In data set [8], the Drug metabolism entry is “Metabolite_Detected”. Besides, the highest level in data set [10] (Cmax) was 67.3 ng/g.
On to `COc1ccc(-n2nc3c4ccc(OC)cc4[nH]cc-3c2=O)cc1`, for which the area under the curve AUC(0-t) at 24 h in [1] was found to be 1890 ng·h/mL; in [2], 1270 ng·h/mL. Besides, the Activity in [14] was below 0%; in [18] it was 900%; in [20], below 0%. In addition, the t1/2 in data set [15] is 3.2 h; in [19] it was 3.6 h. The molecule further came in with an AUC in data set [3] of 857.8 ng·h/g. Besides, the solubility in data set [16] worked out at 27.8 µM (≈ 8.93 µg/mL). Besides, the remaining at 1 h, 10 µM in [5] was 80.3%. Besides, the inhibition result in data set [17] was “Active”. The Cmax in [10] is 67.3 ng/g. Further, the outcome in data set [18] (tested as the 2H-labelled form) was inactive.

In general, AUC(0-t) refers to exposure summed from dosing to a finite time, without extrapolation to infinity. A lower AUC(0-t) goes with low exposure. A word on the Cmax: it is the highest concentration seen after dosing. As a reminder, the solubility is the concentration that dissolves in the medium under given conditions. Higher therefore signals a readily soluble substance.
